Laboratory results from publication PMC3594649 (Molecular pharmaceutics, 2013).
Read-outs that look alike come from different tables or passages of the source. One block for each compound: values may come before it.

How the values were obtained:
[1] = assay type: in vivo, mouse
Procedure, shortened: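 An ileal segment of 2–3 cm was perfused open-loop at 0.2 ml/min, with or without GF120918 (4 μM) in the perfusate. Collected mesenteric blood was analysed by C18 HPLC with fluorescence detection (ex 268/em 347 nm). Metabolite is expressed relative to parent drug.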

[2] = test system: ileum of TgCYP3A4/hPXR mice; assay: In situ intestinal perfusion with mesenteric blood sampling, TgCYP3A4/hPXR mice; assay type: in vivo, mouse; conditions: for increase in intestinal permeability for darunavir: GF120918 4 μM in perfusate
[3] = concomitant administration of sulforaphane, humans; cited from earlier work

concentration of R426857 relative to darunavir in mesenteric blood ([1]; TgCYP3A4/hPXR mice, perfusion without GF120918): less than 0.8%
relative amount of R426857 to darunavir in mesenteric blood ([1]; perfused with GF120918, rifampicin-treated TgCYP3A4/hPXR mice): 3.1%
relative amount of R426857 to darunavir in mesenteric blood ([1]; perfused with GF120918, untreated TgCYP3A4/hPXR mice): 1.6%
SMILES: CC(C)(O)CN(C[C@@H](O)[C@H](Cc1ccccc1)NC(=O)O[C@H]1CO[C@H]2OCC[C@H]21)S(=O)(=O)c1ccc(N)cc1 [R426857]

SMILES: COc1cc2c(cc1OC)CN(CCc1ccc(NC(=O)c3cccc4c(=O)c5cccc(OC)c5[nH]c34)cc1)CC2 [GF120918, N-(4-[2-(1,2,3,4-tetrahydro-6,7-dimethoxy-2-isoquinolinyl)ethyl]-phenyl)-9,10-dihydro-5-methoxy-9-oxo-4-acridine carboxamide]
increase in intestinal permeability for darunavir ([2]; TgCYP3A4/hPXR mice not treated with rifampicin, darunavir 100 μM in FaSSIF, p < 0.05): 56%
increase in intestinal permeability for darunavir ([2]; rifampicin-treated TgCYP3A4/hPXR mice (10 mg/kg, 3 days), p<0.05): 400%

effect on intestinal permeability for darunavir ([2]; rifampicin-treated TgCYP3A4/hPXR mice, aminobenzotriazole 100 μM in perfusate): did not increase
SMILES: Nn1nnc2ccccc21 [aminobenzotriazole]

SMILES: C[S+]([O-])CCCCN=C=S (stereo not shown) [sulforaphane]
effect on rifampicin-caused decrease of midazolam AUC [3]: did not reduce
